What all share (format): functional
One assay relates to Bacillus cereus. Put plainly: Antimicrobial activity against Bacillus cereus CCT 4060 after 24 hrs by MTT method. The essentials:
(§1)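 Strain grown on solid nutrient broth slants at 30 °C for 24 h, then suspended in sterile water to 3 × 10⁸ cells/mL (McFarland). Suspension diluted into Mueller-Hinton medium in 96-well plates. Samples started from 1000 µg/mL stock in 20% aqueous DMSO and serially diluted twofold. Incubated 30 °C, 24 h; 0.025% MTT added. Purple wells scored as growth, yellow as inhibition. Run in duplicate; concentration range for growth inhibition reported.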
Background: Formazan colour is commonly taken as a measure of viable cells.

The test system of a further assay is Bacillus subtilis. As to the kind of experiment: Antimicrobial activity against Bacillus subtilis CCT 0089 after 24 hrs by MTT method. The essentials: as §1
Another assay relates to Staphylococcus aureus. As to the kind of experiment: Antimicrobial activity against Staphylococcus aureus CCT 1295 24 hrs by MTT method. The essentials:
as §1

SMILES strings stand for the structures. Calls of active or inactive are those of the source. The rule behind the calls is not given here.

For `O=C(N[C@H](CO)[C@H](O)c1ccc([N+](=O)[O-])cc1)C(Cl)Cl` [CHLORAMPHENICOL], the Activity in the assay with Bacillus cereus turned out to be 3.91 µg/mL; in the assay on Bacillus subtilis, 3.91 µg/mL; in the assay on Staphylococcus aureus, 7.81 µg/mL.

Turning to `CCCCCC(=O)CC(=O)NC1CCOC1=O` (racemic), the Activity in the assay on Bacillus cereus is 62.5 µg/mL; with Bacillus subtilis it was 62.5 µg/mL; in the assay on Staphylococcus aureus, 500 µg/mL.

As for `CCCCCCCCCCCC(=O)CC(=O)NC1CCOC1=O` (racemic), the Activity in the assay on Bacillus cereus amounted to 500 µg/mL; in the assay on Bacillus subtilis, 250 µg/mL; in the assay on Staphylococcus aureus, 500 µg/mL.

As for `CCCCCCCCCC(=O)CC(=O)NC1CCOC1=O` (racemic), the Activity was found to be 125 µg/mL in the assay with Bacillus cereus, 125 µg/mL in the assay on Bacillus subtilis and 500 µg/mL in the assay on Staphylococcus aureus.

For the compound `CCCCCCC(=O)NC1CCOC1=O` (racemic), the result with Bacillus cereus and in the assay on Staphylococcus aureus was inactive. The same compound had an Activity in the assay with Bacillus subtilis of 500 µg/mL.
